What was measured:
[1] = system: HepG2; test: Antiproliferative activity against human HepG2 cells assessed as reduction in cell growth after 72 hrs by MTT assay; format: functional, cell-based; conditions: HepG2, 72 h
Procedure, shortened: (§1)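 Human HepG2, MCF-7, HCT-116 and K562 tumour cells plus normal L-02 hepatocytes and PBMCs were exposed to compounds for 72 h and growth was read by MTT. 5-Fu served as positive control. IC50 is the concentration inhibiting 50% of cell growth, given as mean ± standard deviation of three independent experiments.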

[2] = system: K562; test: Antiproliferative activity against human K562 cells assessed as reduction in cell growth after 72 hrs by MTT assay; format: functional, cell-based; conditions: K562, 72 h; procedure, shortened: as §1
[3] = system: HCT-116; test: Antiproliferative activity against human HCT116 cells assessed as reduction in cell growth after 72 hrs by MTT assay; format: functional, cell-based; conditions: HCT-116, 72 h; procedure, shortened: as §1
[4] = system: PBMC; test: Cytotoxicity against human PBMC assessed as reduction in cell growth after 72 hrs by MTT assay; format: cell-based; procedure, shortened: as §1
[5] = system: L02; test: Antiproliferative activity against human L02 cells assessed as reduction in cell growth after 72 hrs by MTT assay; format: functional, cell-based; conditions: L02, 72 h; procedure, shortened: as §1
[6] = system: MCF7; test: Antiproliferative activity against human MCF7 cells assessed as reduction in cell growth after 72 hrs by MTT assay; format: functional, cell-based; conditions: MCF7, 72 h; procedure, shortened: as §1

SMILES | IC50 [1] [µM] | IC50 [2] [µM] | IC50 [3] [µM] | IC50 [4] [µM] | IC50 [5] [µM] | IC50 [6] [µM]
CN1Cc2c(ccc3c2OCO3)[C@@H]2[C@H]1c1cc3c(cc1C[C@@H]2O)OCO3 [CHELIDONINE] | > 40 | 17.7 | > 40 | > 40 | > 40 | > 40
CN1Cc2c(ccc3c2OCO3)[C@H]2[C@@H](OC(=O)CCCC(=O)NCCOc3no[n+]([O-])c3S(=O)(=O)c3ccccc3)Cc3cc4c(cc3[C@H]21)OCO4 | 26.4 | 12.1 | > 40 | > 40 | > 40 | 14.6
CN1Cc2c(ccc3c2OCO3)[C@H]2[C@@H](OC(=O)CCCC(=O)NCCCOc3no[n+]([O-])c3S(=O)(=O)c3ccccc3)Cc3cc4c(cc3[C@H]21)OCO4 | 10.7 | 3.18 | 7.25 | > 40 | 19.9 | 5.29
CN1Cc2c(ccc3c2OCO3)[C@H]2[C@@H](OC(=O)CCC(=O)OCC#CCOc3no[n+]([O-])c3S(=O)(=O)c3ccccc3)Cc3cc4c(cc3[C@H]21)OCO4 | 14.4 | 3.78 | 23.5 | > 40 | 28.2 | 5.41
CC(CNC(=O)CCCC(=O)O[C@H]1Cc2cc3c(cc2[C@@H]2[C@H]1c1ccc4c(c1CN2C)OCO4)OCO3)Oc1no[n+]([O-])c1S(=O)(=O)c1ccccc1 (stereo partly specified) | 7.59 | 2.68 | 12.2 | > 40 | 23.4 | 4.92
CN1Cc2c(ccc3c2OCO3)[C@H]2[C@@H](OC(=O)CCC(=O)OCCOCCOc3no[n+]([O-])c3S(=O)(=O)c3ccccc3)Cc3cc4c(cc3[C@H]21)OCO4 | 8.65 | 4.52 | 8.68 | > 40 | 23.9 | 8.92
O=c1[nH]cc(F)c(=O)[nH]1 [FLUOROURACIL] | 32.6 | 3.94 | 6.86 | > 40 | > 40 | 26.7
CN1Cc2c(ccc3c2OCO3)[C@H]2[C@@H](OC(=O)CCC(=O)NCCCOc3no[n+]([O-])c3S(=O)(=O)c3ccccc3)Cc3cc4c(cc3[C@H]21)OCO4 | 16.8 | 9.8 | 17.3 | > 40 | 36.5 | 13.6
CN1Cc2c(ccc3c2OCO3)[C@H]2[C@@H](OC(=O)CCCC(=O)OCCCCCCOc3no[n+]([O-])c3S(=O)(=O)c3ccccc3)Cc3cc4c(cc3[C@H]21)OCO4 | > 40 | 9.59 | > 40 | > 40 | > 40 | 13.2
CN1Cc2c(ccc3c2OCO3)[C@H]2[C@@H](OC(=O)CCCC(=O)OCCOCCOc3no[n+]([O-])c3S(=O)(=O)c3ccccc3)Cc3cc4c(cc3[C@H]21)OCO4 | 6.55 | 2.6 | 8.47 | > 40 | 16.5 | 6.55
CN1Cc2c(ccc3c2OCO3)[C@H]2[C@@H](OC(=O)CCC(=O)NCCOc3no[n+]([O-])c3S(=O)(=O)c3ccccc3)Cc3cc4c(cc3[C@H]21)OCO4 | 11.4 | 3.17 | 11.5 | > 40 | 27.7 | 7.94
CN1Cc2c(ccc3c2OCO3)[C@H]2[C@@H](OC(=O)CCCC(=O)OCCCCOc3no[n+]([O-])c3S(=O)(=O)c3ccccc3)Cc3cc4c(cc3[C@H]21)OCO4 | 19.6 | 6.14 | 19.1 | > 40 | > 40 | 6.81
CN1Cc2c(ccc3c2OCO3)[C@H]2[C@@H](OC(=O)CCC(=O)OCCCCOc3no[n+]([O-])c3S(=O)(=O)c3ccccc3)Cc3cc4c(cc3[C@H]21)OCO4 | 6.39 | 2.91 | 8.27 | > 40 | 19.7 | 4.78
CN1Cc2c(ccc3c2OCO3)[C@H]2[C@@H](OC(=O)CCC(=O)OCCCCCCOc3no[n+]([O-])c3S(=O)(=O)c3ccccc3)Cc3cc4c(cc3[C@H]21)OCO4 | 9.45 | 7.61 | 16.6 | > 40 | > 40 | 7.94
CC(CNC(=O)CCC(=O)O[C@H]1Cc2cc3c(cc2[C@@H]2[C@H]1c1ccc4c(c1CN2C)OCO4)OCO3)Oc1no[n+]([O-])c1S(=O)(=O)c1ccccc1 (stereo partly specified) | 19.4 | 6.94 | 16.4 | > 40 | > 40 | 8.37
CN1Cc2c(ccc3c2OCO3)[C@H]2[C@@H](OC(=O)CCC(=O)OCCCOc3no[n+]([O-])c3S(=O)(=O)c3ccccc3)Cc3cc4c(cc3[C@H]21)OCO4 | 10.5 | 3.08 | 15.7 | > 40 | 14.6 | 3.68

From ChEMBL document CHEMBL4610039, “Design, synthesis and apoptosis-related antiproliferative activities of chelidonine derivatives” (Bioorg Med Chem Lett, 2020)
